# Screens deposited in PubChem BioAssay by several laboratories.
# An excerpt weighted towards active compounds, which were near 4.4% of everything screened.
# MsrA inhibitor: bovine MsrA enzyme inhibitors, primary screen, biochemical, absorbance, HTS; Methionine sulfoxide reductase A (Bos taurus); purified bovine MsrA, absorbance read-out; AID 651718, 2012; inhibition, % at 15.5 µM; actives 0.75% (n = 360,000); in the data active = inhibition above about 4.5%
# Tb MetRS inh: T. brucei MetRS inhibitors, primary screen, biochemical, luminescence; inhibition, % at 11.9 µM; methionyl-tRNA synthetase (Trypanosoma brucei brucei); purified T. brucei MetRS, ATP depletion, Kinase-Glo luminescence; AID 624268, 2012; actives 0.4% (n = 360,000);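 active = inhibition above a per-plate cutoff of the control wells' mean inhibition plus 3 SD, cut at about 5.5% in these data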
#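 Assay system: T. brucei methionyl-tRNA synthetase, purified | Medium: HEPES buffer with MgCl2, KCl, DTT, spermine, BSA, pyrophosphatase | Compound: 11.9 µM single point | Incubation: 15 min enzyme-compound preincubation, 2 h reaction, 10 min detection, 25 °C | Measured by: Kinase-Glo luciferase luminescence reporting remaining unconsumed ATP | Measure: % inhibition normalized to control-well medians | Replication: Singlicate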
# AHR activator: AHR activators, primary screen, cell-based, luminescence, luciferase reporter, human. activation, % at 5 µM. Aryl hydrocarbon receptor (Homo sapiens), P35869. AHR-responsive luciferase reporter cells. actives 2.5% (n = 320,000); in the data active = activation above about 47%
# AI-2 QS mod: Vibrio harveyi AI-2 quorum sensing modulators, primary screen, JMH597 strain, luminescence/OD600 ratio. Vibrio harveyi JMH597 AI-2 luminescence/OD600 ratio, 9 h; stronger effect = lower value; strain lacks LuxN and CqsS sensors; 0 = neutral-control median. activity change, % at 7.5 µM. actives 0.4% (n = 300,000); in the data active = activity change below about -75%, passing the limit was not always enough;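 note: luminescence divided by OD600 gain over 9 h not by final OD600 alone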
# MsrA act: bovine MsrA enzyme activators, primary screen, biochemical, absorbance, HTS; Methionine sulfoxide reductase A (Bos taurus); purified bovine MsrA, absorbance read-out; activation, % at 10.6 µM; actives 0.3% (n = 360,000); in the data active = activation above about 7.5%
# HTR2A ag: mouse Htr2a agonists via beta-arrestin recruitment, primary screen, cell-based, luminescence | 5-hydroxytryptamine receptor 2A (Mus musculus), P35363 | CHO-K1 mHTR2A beta-arrestin complementation; percent of 30 µM serotonin response | activation, % at 7.6 µM | actives 0.66% (n = 360,000);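 active = activation above a run cutoff, the mean activation of all tested compounds plus 3 SD, cut at about 14% in these data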
# Target sequence (P35363 whole entry, looked up): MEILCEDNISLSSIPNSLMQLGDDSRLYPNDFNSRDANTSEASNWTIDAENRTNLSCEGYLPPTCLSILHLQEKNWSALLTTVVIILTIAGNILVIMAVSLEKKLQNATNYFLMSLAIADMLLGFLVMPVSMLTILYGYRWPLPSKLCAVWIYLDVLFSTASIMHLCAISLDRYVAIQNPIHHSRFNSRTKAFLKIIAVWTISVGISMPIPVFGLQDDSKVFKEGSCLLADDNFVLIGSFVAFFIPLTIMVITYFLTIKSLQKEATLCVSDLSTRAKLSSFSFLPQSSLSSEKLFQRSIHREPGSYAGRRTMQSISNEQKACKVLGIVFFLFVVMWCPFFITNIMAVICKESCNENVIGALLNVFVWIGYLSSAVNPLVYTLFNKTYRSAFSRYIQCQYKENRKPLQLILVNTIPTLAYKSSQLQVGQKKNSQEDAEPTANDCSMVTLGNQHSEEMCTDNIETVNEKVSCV
# Numbers stand for hits; 0 = inactive; - = not tested or not shown; ! = repeats disagree.
SMILES,MsrA inhibitor,Tb MetRS inh,AHR activator,AI-2 QS mod,MsrA act,HTR2A ag
O=C(c1cnn2c(C(F)(F)F)cc(-c3ccccc3)nc12)N1CCCCC1c1cccnc1 (centres undefined),0,0,50,0,0,0
O=C(Cc1ccccc1)Nc1nc(-c2cccs2)cs1,0,0,0,0,0,0
CCOC(=O)c1c(NC(=O)Nc2ccccc2)sc(C)c1C,0,0,49,0,0,0
Cc1cc2nc(-c3ccc(SCC(=O)N4CCOCC4)nc3)[nH]c2cc1C,0,0,59.7,0,0,0
O=C(NN1CCOCC1)c1cc(-c2ccc(Br)cc2)nc2ccccc12,0,0,58,0,0,0
Cc1cccnc1NC(=O)c1sc2ccccc2c1Cl,0,0,69,0,0,0
COC(=O)c1sc(=S)n(-c2cc(F)ccc2F)c1N,4.6,0,0,0,0,0
CC(C)[C@H](NC(=O)[C@H](Cc1ccccc1)n1c(=O)[nH]c2ccccc2c1=O)C(=O)N1CCC[C@H]1C(=O)O,0,0,0,0,0,0
CCCn1cnnc1CNC(=O)C1CCC(=O)N(CCc2ccc(OC)cc2)C1 (centres undefined),0,0,0,0,0,0
CCCCNc1cccc2c1S(=O)(=O)N[C@@H](CC(C)C)CO2,0,-,-,-,-,-
CCC(=O)Nc1nnc(-c2cccs2)s1,0,0,74,0,0,0
NNC(=O)c1cc2c(s1)-c1cc(Cl)ccc1SC2,0,0,64,0,0,0
CCOc1cc(NC(=O)c2ccco2)c(OCC)cc1NC(=O)Cc1cccc(OC)c1,0,0,54,0,0,0
CCn1cc(Cl)c(C(=O)Nc2ccccc2C(N)=O)n1,0,0,54.5,0,0,0
CC(C)(C)CC(=O)Nc1cccc(-c2cn3cccnc3n2)c1,0,0,48,0,0,0
COC(=O)C1=C(C)N(C)C(=NCc2ccccc2)NC1CCc1ccccc1 (centres undefined),0,-,-,-,-,-
CN1C(=O)[C@@](O)(c2cn(C)c3ccccc23)c2cc(F)ccc21,0,0,-,-,-,0
CCCn1c(N)c(C(=O)CSc2nc3ccccc3n2CCC#N)c(=O)n(C)c1=O,0,0,53,0,0,0
Cc1ccc(NC(=O)c2cc(C)nc3ccccc23)cc1,0,0,67,0,0,0
CCCc1nn2c(=O)cc(CSCC(=O)Nc3cccc(OC)c3)nc2s1,0,0,0,0,0,0
C=CCOn1c(=O)c(-c2cc3ccccc3o2)[n+]([O-])c2ccccc21,0,0,64,0,0,0
COc1ccc(Nc2ncnc3sccc23)cc1OC,0,0,64.3,0,0,0
O=C(N/N=C/c1ccc(Br)cc1)c1ccccc1-n1cccc1,-,0,71,0,0,0
CC(=O)Nc1sc2c(c1C#N)CCCCC2,0,0,0,0,0,0
Cc1cccc(NC(=O)CN(CC2CCCO2)C(=O)c2cc(S(=O)(=O)N(C)C)ccc2F)c1C (centres undefined),0,0,0,-,0,0
SMILES,MsrA inhibitor,Tb MetRS inh,AHR activator,AI-2 QS mod,MsrA act,HTR2A ag
C=CCNC(=S)N/N=C/c1ccc(C)c([N+](=O)[O-])c1,0,0,0,-,0,0
CN(C)c1ccc(C(CNS(=O)(=O)c2ccc(F)c(F)c2)c2c[nH]c3ccccc23)cc1 (centres undefined),0,0,68,0,0,0
O=C(COC(=O)C1CCC(=O)N1)Nc1ccccc1OC(F)F (centres undefined),0,0,0,-,0,0
COc1ccc(C(=O)/C=C2/C(=O)Nc3ccccc32)cc1,0,0,-,0,0,0
COc1ccccc1CN1CC(C(=O)N(C)CCc2ccccn2)CCC1=O (centres undefined),0,0,-,-,0,0
COc1ccccc1NC(=O)Cc1nn(C)c(=O)c2ccccc12,-,0,64,0,0,0
N#Cc1ccccc1OCCN1C(=O)c2ccccc2C1=O,0,0,0,0,0,0
CNC(=S)NNC(=O)c1oc2nc(-c3ccccc3)cc(C)c2c1N,0,0,56,0,0,0
Cc1ccc(CCC(=O)Nc2ccc(C)c(C)c2)o1,0,0,0,-79,0,0
COC(=O)/C=C1\S/C(=N/N=C/c2ccccc2)NC1=O,0,0,0,0,0,0
Cn1c(-c2ccccc2)cnc1SCc1nc2ccccc2c(=O)[nH]1,0,0,0,0,0,0
Cc1nc(C(F)(F)F)ccc1C(=O)NCC(O)c1ccccc1 (centres undefined),0,0,71,0,0,0
Cc1cc(C(=O)N2CCN(S(=O)(=O)c3ccc(C)c(C)c3)CC2)no1,0,0,-,-,0,0
O=C(Oc1ccccc1/C=C\C(=O)c1cc2ccccc2o1)c1ccccc1,0,0,68,0,0,0
CCOC(=O)c1c(-c2ccc(C)o2)csc1NC(=S)NC(=O)N(C)C,0,0,57.4,0,0,0
O=C(Nc1ccc(Br)cc1)c1cc2ccccn2n1,0,0,57,0,0,0
Cc1cc(Br)ccc1NC(=O)CCSc1ccccc1,0,0,0,0,0,0
c1ccc2c(-c3cn4ccccc4n3)c[nH]c2c1,-,-,54,0,-,-
Cc1cc(C)c(C#N)c(SCc2nc3ccccc3[nH]2)n1,0,0,67.7,0,0,0
O=C(Cn1nc(-c2ccc(Cl)cc2)ccc1=O)NCc1ccc2c(c1)OCO2,0,0,54,0,0,0
O=C(Nc1ccccc1N1CCOCC1)c1ccc(Cl)nc1,0,0,60,0,0,0
COc1ccccc1NC(=O)c1cc(Br)ccc1Cl,0,0,65,0,0,0
Cc1ccc(NC(=O)c2ccc3nc[nH]c3c2)cc1C,0,0,64.1,0,0,0
COc1ccccc1C(c1nnnn1CCc1ccccc1)N1CCN(c2ccccc2)CC1 (centres undefined),0,0,0,0,0,0
Cc1ccc(-c2csc3nc(C)n(N)c(=O)c23)o1,0,0,55,0,0,0
COc1ccc(NC(=O)c2c(N)no[n+]2[O-])c(OC)c1,0,0,61,0,0,0
CC1CCCC(C)N1/N=C/c1cc(Br)c(O)c(Br)c1 (centres undefined),4.6,-,0,0,-,-
